mIAP inh = blocks mouse intestinal alkaline phosphatase. purified mouse IAP, CDP-Star luminescence, 30 min. AID 2806. 330,000 compounds, 0.2% hits. inhibition, % at 10 µM;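 active means inhibition of at least 40% at 10 µM in the primary screen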
hIAP block = human IAP inhibition; AID 2544; inhibition, % at 10 µM; purified IAP, CDP-Star luminescence, 30 min; P09923; 330,000 compounds, 0.12% hits;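 active means inhibition reaching a set limit with compound at 10 µM in the primary screen, cut at about 35% in these data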
Target sequence (P09923 whole entry, looked up): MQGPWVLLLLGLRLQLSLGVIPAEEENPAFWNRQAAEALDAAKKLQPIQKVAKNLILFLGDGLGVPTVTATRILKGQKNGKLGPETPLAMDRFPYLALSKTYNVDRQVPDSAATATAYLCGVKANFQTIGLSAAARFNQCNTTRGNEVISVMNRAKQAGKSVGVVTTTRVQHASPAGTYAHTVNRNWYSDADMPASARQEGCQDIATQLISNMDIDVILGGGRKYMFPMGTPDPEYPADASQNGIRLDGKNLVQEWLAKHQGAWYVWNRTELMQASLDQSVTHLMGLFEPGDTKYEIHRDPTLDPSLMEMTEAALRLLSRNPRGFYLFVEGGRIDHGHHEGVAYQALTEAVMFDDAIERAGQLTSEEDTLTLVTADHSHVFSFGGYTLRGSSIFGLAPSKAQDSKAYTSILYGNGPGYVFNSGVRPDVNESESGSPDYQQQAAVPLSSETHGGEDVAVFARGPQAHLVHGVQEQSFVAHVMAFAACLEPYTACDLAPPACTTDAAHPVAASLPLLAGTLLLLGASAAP
mIAP act = increases mouse intestinal alkaline phosphatase activity; muIAP, CDP-Star luminescence, 30 min; hits give high values; 1 = vehicle-only enzyme signal, 0 = enzyme-free wells; activation factor at 10 µM; 330,000 compounds, 0.24% hits;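 active means activation factor of at least 2 at 20 µM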
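Assay system: mouse IAP enzyme / Compound: DMSO-dissolved test compounds / Timing: 30 min, room temperature / Measured by: luminescence from enzymatic CDP-Star hydrolysis / Control set: DMSO-only wells, enzyme-free buffer wells as negative control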
bIAP inh = blocks bovine intestinal alkaline phosphatase activity; purified bovine IAP, CDP-star luminescence, 30 min; inhibition, % at 20 µM; 190,000 tested, under 10 active; AID 1019;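 active means over 50% inhibition of intestinal alkaline phosphatase at 20 µM in the single-dose screen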
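Assay system – bovine IAP enzyme · Quantity – bovine IAP at 1/65,000,000 final dilution · Detection – CDP-star luminescence signal · Times – 30 min reaction at room temperature · Also added – CDP-star substrate at 30 µM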
bIAP activator = intestinal alkaline phosphatase (bovine) activation; 200,000 compounds, 0.17% hits; activation factor at 20 µM; purified bovine IAP, CDP-star luminescence, 30 min; hits give high values; fold of DMSO-control signal, blank-subtracted;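 active means activation factor of 2 or more at 20 µM, a signal rise over negative controls twice the positive control's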
hIAP activ = increases human intestinal alkaline phosphatase activity. P09923. purified human IAP, CDP-Star luminescence, 30 min; hits give high values; 1 = vehicle-only enzyme, 0 = enzyme-free background. activation factor at 10 µM. 330,000 compounds, 0.16% hits. AID 2524;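 active means activation factor of the enzyme at least 2-fold when tested at 20 µM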
Numbers stand for hits; - = inactive; . = not tested or not shown. A selection: hits, their analogues and other compounds. The true share with any hit is near 0.79%.

SMILES | mIAP inh | hIAP block | mIAP act | bIAP inh | bIAP activator | hIAP activ
Cc1cc(N(C)C)ccc1N=Nc1ccc2ncccc2c1 | - | 40.4 | - | . | . | -
COC(=O)c1ccc(NC(=S)NCCC2=CCCCC2)cc1 | - | - | 2.5 | - | - | -
Cc1onc(-c2c(F)cccc2Cl)c1C(=O)OCC(=O)c1c(N)n(C)c(=O)n(C)c1=O | - | - | - | - | - | -
COc1ccc(NC(=S)NCc2ccc3c(c2)OCO3)cc1 | - | - | - | - | - | -
Cc1csc(N)n1 | - | - | - | - | - | -
Cc1cc(C(=O)N[C@H](c2ccccc2)[C@@]2(C)C[C@@H]2[C@@H](C)C(=O)Nc2ccc3ccccc3c2)n(C)n1 | - | - | 2.1 | - | - | -
COc1ccc2[nH]c3c(NCCC4=CCCCC4)ncnc3c2c1 | . | . | . | - | 2.1 | .
COc1ccc(C(CNC(=O)c2c(C)nn(Cc3ccc(C)cc3)c2Cl)N2CCOCC2)cc1 (configuration not stated) | - | - | - | . | . | -
Cc1ccn2c(Nc3ccccc3C)c(-c3ccccn3)nc2c1 | - | - | - | - | 2.1 | -
CC1CCCCC1NC(=S)Nc1ccc(Cl)cc1Cl (configuration not stated) | - | - | 2.8 | - | - | -
CC(O)CNc1nc(NCc2ccccc2)c2cnn(C)c2n1 (configuration not stated) | - | - | - | . | . | -
CCCCC(CC)CNC(=O)C(Cc1ccccc1)NS(=O)(=O)c1ccc2c(c1)CCC(=O)N2 (configuration not stated) | - | - | 2.2 | - | - | -
CN(CC(=O)Nc1ccccc1C(F)(F)F)C(=O)CCc1nc2ccccc2c(=O)[nH]1 | - | - | - | . | . | -
COc1cc(/C=C/C(=O)OCC(=O)Nc2c(C)n(C)n(-c3ccccc3)c2=O)cc(OC)c1OC | - | - | - | . | . | -
Cc1cc(C)n(-c2ccc(C(=O)OCC(=O)Nc3cc(S(C)(=O)=O)ccc3Cl)cc2)n1 | - | - | - | . | . | -
COc1ccc(S(=O)(=O)N(C)C[C@H]2Oc3ccc(NC(=O)Cc4ccccc4)cc3C(=O)N([C@H](C)CO)C[C@@H]2C)cc1 | - | - | - | . | . | -
Cc1ccccc1C(=O)NC(CC(C)C)C(=O)OCC(=O)c1c(N)n(C)c(=O)n(C)c1=O (configuration not stated) | - | - | - | - | 2.1 | -
CCC(NC(=O)Nc1cc(OC)c(OC)c(OC)c1)(C(F)(F)F)C(F)(F)F | - | - | 2.1 | - | - | -
CN(C)c1ccc(S(=O)(=O)NCC(=O)NCc2ccccc2)cc1[N+](=O)[O-] | - | - | - | . | . | -
O=C(O)COc1ccccc1Cc1ccccc1 | - | - | - | - | - | -
NC1=NC(c2ccc(Br)cc2)n2c(nc3ccccc32)N1 (configuration not stated) | - | - | - | - | - | -
CC(=O)Nc1cc2nc(C)n(Cc3ccccc3[N+](=O)[O-])c2nc1C | - | - | - | . | . | -
Cc1ccc(S(=O)(=O)N(C)C)cc1NC(=S)NC1CCCC(C)C1C (configuration not stated) | - | - | 2.83 | - | - | -
CCn1cc(CNCc2cn(-c3ccccc3C)nc2-c2ccc(OC)c(F)c2)cn1 | - | - | - | - | - | -
CC(=O)C1=C(C)NC(SCC(=O)c2ccc(Cl)c(Cl)c2)=C(C#N)C1c1ccco1 (configuration not stated) | - | 35 | - | - | - | -
SMILES | mIAP inh | hIAP block | mIAP act | bIAP inh | bIAP activator | hIAP activ
Cc1noc(C)c1NC(=O)N(C)C[C@H]1Oc2ccc(NC(=O)Nc3ccc(C(F)(F)F)cc3)cc2C(=O)N([C@H](C)CO)C[C@@H]1C | - | - | 2.55 | . | . | -
COC(=O)c1ccccc1NC(=O)Nc1ccc2c(c1)OCO2 | - | - | - | - | - | -
COc1ccc(NC(=O)CSc2nc3ccccc3nc2N2CCCC2)c(OC)c1 | - | - | - | . | . | -
Cc1cccc(NC(=O)c2cn(-c3ccccc3)nc2-c2ccccc2)c1 | - | - | 2.6 | - | - | -
Cc1noc(C)c1S(=O)(=O)N(C)C[C@H]1Oc2ccc(NC(=O)NC3CCCCC3)cc2C(=O)N([C@H](C)CO)C[C@@H]1C | - | - | 2.57 | . | . | -
CCO[C@@H]1OC(C(=O)N2CCN(Cc3ccc4c(c3)OCO4)CC2)=C[C@H](c2cn(C(C)=O)c3ccccc23)[C@H]1CCCO | 42.6 | - | - | - | - | -
COc1ccc(C(C(=O)NC2CCCC2)N(Cc2cccs2)C(=O)c2ccn[nH]2)cc1OC (configuration not stated) | - | - | - | - | 2.3 | -
CCC(NC(=S)NCc1ccc(F)cc1)c1ccc(C(C)C)cc1 (configuration not stated) | - | - | 4.15 | . | . | -
CCCCCCc1ccc(N2C[C@H](CCCCC)[C@@H](CC(=O)NCc3ccccc3)C2=O)cc1 | - | - | 2.34 | . | . | -
O=C(OCC(=O)N1CCCCC1)c1cc(=O)[nH]c2ccccc12 | - | - | - | . | . | -
CCc1ccc(NC(=O)C2CCCN(S(=O)(=O)c3ccc4c(c3)CC(C)N4C(C)=O)C2)cc1 (configuration not stated) | - | - | - | . | . | -
CCOC(=O)N1N=C(c2ccc(OC)cc2)CC1(O)C(F)(F)F (configuration not stated) | - | - | - | - | - | -
Cc1ccc(S(=O)(=O)CCN2CCC(n3cccc3)CC2)cc1 | - | - | - | . | . | -
S=C(NCc1ccc(Cl)cc1)Nc1ccccc1 | - | - | - | - | - | -
O=C(CSCc1cnn(-c2ccccc2)c1-n1cccc1)NCc1cccnc1 | - | - | - | - | - | -
COc1ccc(NC(=O)Nc2ccc3c(c2)C(=O)N([C@H](C)CO)C[C@H](C)[C@@H](CN(C)C(=O)Nc2ccc(OC)cc2)O3)cc1 | - | - | 2.3 | . | . | -
CC(=O)c1ccc(NC(=O)[C@@H]2CCCN2C(=O)OC(C)(C)C)cc1 | - | - | - | . | . | -
CCO[C@@H]1OC(C(N)=O)=C[C@H](C2CCCCC2)[C@H]1CCCO | 45 | - | - | . | . | -
COc1ccccc1-c1cc(C(=O)N2CCN(S(=O)(=O)c3ccc(C)cc3)CC2)[nH]n1 | - | - | 2.28 | . | . | -
C=C(C)c1cccc(C(C)(C)NC(=O)NCCCn2ccnc2)c1 | - | - | - | - | 2.3 | -
O=C(Nc1ccc(F)cc1)Nc1ccccc1N1CCCCC1 | - | - | 2.6 | . | . | -
CCc1cc(Cn2nc(-c3ccccc3)cc2C(=O)NCc2ccc(C)cc2)on1 | - | - | 3.3 | . | . | -
CC(C)NC(=O)Nc1ccc2c(c1)C(=O)N([C@H](C)CO)C[C@H](C)[C@@H](CN(C)C(=O)Nc1ccc(C(F)(F)F)cc1)O2 | - | - | 2.32 | . | . | -
COc1ccc(Cl)c(N2CCN(CCCNC(=O)Nc3ccc(C)cc3)CC2)c1 | - | - | - | - | 2.2 | -
Cc1ccc(OCC(=O)N(Cc2ccccc2)C(C)C)c([N+](=O)[O-])n1 | - | - | - | - | - | -
O=C(NNc1c2ccccc2nc2ccccc12)c1ccccc1O | - | - | - | - | - | -
COc1cc(C2CC(c3cccnc3)=NN2c2ccc(F)cc2)cc(OC)c1OC (configuration not stated) | - | - | 2.23 | - | - | -
O=C(Nc1ccccc1Cl)C1CCN(Cc2cnn(-c3ccccc3)c2-n2cccc2)CC1 | - | - | - | - | - | -
CC(C)OC(=O)/C(C#N)=C/c1ccc(-c2ccc(SC(F)F)cc2)o1 | - | - | - | - | - | -
CC(=O)N1[C@H](C)C=C[C@]1(Cc1ccccc1)C(=O)NCCc1c[nH]c2ccccc12 | - | - | - | . | . | -

Screening results (PubChem BioAssay)
